According to ChEMBL document CHEMBL3286393 (J Med Chem, 2014):
One block for each compound: values may come before it. Active and inactive are the calls of the source. The calls are words filed in the database; no cut-off is given here.

Columns and labels:
[1] = molecular target: T1, Polyunsaturated fatty acid 5-lipoxygenase (Homo sapiens, UniProt P09917); test: Inhibition of 5-LO in human neutrophils using arachidonic acid as substrate preincubated for 15 mins measured after 10 mins by HPLC analysis
T1 sequence (P09917 whole entry): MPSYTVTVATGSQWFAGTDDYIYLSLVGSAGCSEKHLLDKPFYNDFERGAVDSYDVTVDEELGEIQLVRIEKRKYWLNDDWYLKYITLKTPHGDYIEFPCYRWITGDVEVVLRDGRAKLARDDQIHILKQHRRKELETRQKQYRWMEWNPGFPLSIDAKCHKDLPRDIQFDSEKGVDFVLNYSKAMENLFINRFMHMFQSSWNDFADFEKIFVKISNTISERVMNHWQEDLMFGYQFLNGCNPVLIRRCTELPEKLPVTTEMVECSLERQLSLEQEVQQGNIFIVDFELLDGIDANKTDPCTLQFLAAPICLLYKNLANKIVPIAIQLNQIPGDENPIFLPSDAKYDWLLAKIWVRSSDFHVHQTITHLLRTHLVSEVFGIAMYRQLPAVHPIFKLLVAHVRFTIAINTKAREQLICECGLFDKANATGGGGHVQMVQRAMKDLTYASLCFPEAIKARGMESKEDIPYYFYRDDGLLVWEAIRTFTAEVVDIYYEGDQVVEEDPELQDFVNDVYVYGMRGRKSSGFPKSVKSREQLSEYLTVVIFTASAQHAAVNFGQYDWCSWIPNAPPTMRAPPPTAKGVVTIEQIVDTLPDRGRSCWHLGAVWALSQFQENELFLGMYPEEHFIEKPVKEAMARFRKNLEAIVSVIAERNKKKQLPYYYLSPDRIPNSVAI
How it was run: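 Fresh human neutrophils, 1 × 10⁷/mL in PBS pH 7.4 with 1 mM CaCl2 and 1 mg/mL glucose, preincubated 15 min at 37 °C. LTB4, its all-trans isomers and 5-H(P)ETE by HPLC.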

[2] = molecular target: T1, Polyunsaturated fatty acid 5-lipoxygenase; test: Inhibition of human recombinant 5-LO expressed in Escherichia coli Bl21 (DE3) using arachidonic acid as substrate preincubated for 10 mins measured after 10 mins by RP-HPLC analysis
How it was run: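 5-LO expressed from pT3-5LO in E. coli BL21(DE3), semi-purified on ATP-agarose, diluted in PBS with 1 mM EDTA and 1 mM ATP. Preincubated with compound 10 min at 4 °C, then 30 s at 37 °C. Started with 2 mM CaCl2 plus 20 μM arachidonic acid; 10 min at 37 °C; ice-cold methanol stop. Three to four experiments.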

[3] = Aqueous stability of the compound in at 2 uM in 10 mM aqueous ammonium bicarbonate at pH 7.9 assessed as formation of trans-6-(4'-hydroxy-3'-methoxyphenyl)-2,4-dioxo-5-hexenal measured as residual amount of compound by reversed phase liquid chromatography-coupled mass spectrometry; assay type: physicochemical; conditions: buffer, pH 7.9, 2 µM
How it was run: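 Compounds at 2 μM in 10 mM aqueous ammonium bicarbonate pH 7.9, incubated 30 min at 37 °C. Analysed by UPLC-MS on a C18 column, gradient acetonitrile/water with 0.07% formic acid, at 0.7 mL/min. Residual amount given as % of control; three to four independent experiments.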

[4] = molecular target: T2, Prostaglandin E synthase (Homo sapiens) (UniProt O14684); test: Inhibition of mPGES1-mediated PGE2 production in microsomes of IL-1beta stimulated human A549 cells assessed as residual activity preincubated at 10 uM for 15 mins by RP-HPLC analysis relative to control; assay type: cell-based
T2 sequence (whole entry): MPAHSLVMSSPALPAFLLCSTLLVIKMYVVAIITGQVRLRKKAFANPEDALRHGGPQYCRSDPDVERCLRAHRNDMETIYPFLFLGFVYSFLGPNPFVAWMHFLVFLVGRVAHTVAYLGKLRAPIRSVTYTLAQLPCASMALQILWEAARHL
How it was run: (§1)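 mPGES-1 source: microsomes of A549 cells treated 48 h with IL-1β 2 ng/mL, at 25−50 μg protein/mL in 0.1 M potassium phosphate pH 7.4 with 2.5 mM glutathione. Compound preincubation 15 min at 4 °C; PGH2 (20 μM final) for 1 min; FeCl2/citric acid stop with 11β-PGE2 internal standard. PGE2 by RP-HPLC.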

[5] = molecular target: T3, Prostaglandin G/H synthase 1 (Ovis aries) (UniProt P05979); test: Inhibition of purified ovine COX-1 assessed as residual activity by measuring formation of 12-HHT from arachidonic acid preincubated at 10 uM for 5 mins before substrate addition measured after 5 mins by HPLC analysis relative to control
T3 sequence (whole entry): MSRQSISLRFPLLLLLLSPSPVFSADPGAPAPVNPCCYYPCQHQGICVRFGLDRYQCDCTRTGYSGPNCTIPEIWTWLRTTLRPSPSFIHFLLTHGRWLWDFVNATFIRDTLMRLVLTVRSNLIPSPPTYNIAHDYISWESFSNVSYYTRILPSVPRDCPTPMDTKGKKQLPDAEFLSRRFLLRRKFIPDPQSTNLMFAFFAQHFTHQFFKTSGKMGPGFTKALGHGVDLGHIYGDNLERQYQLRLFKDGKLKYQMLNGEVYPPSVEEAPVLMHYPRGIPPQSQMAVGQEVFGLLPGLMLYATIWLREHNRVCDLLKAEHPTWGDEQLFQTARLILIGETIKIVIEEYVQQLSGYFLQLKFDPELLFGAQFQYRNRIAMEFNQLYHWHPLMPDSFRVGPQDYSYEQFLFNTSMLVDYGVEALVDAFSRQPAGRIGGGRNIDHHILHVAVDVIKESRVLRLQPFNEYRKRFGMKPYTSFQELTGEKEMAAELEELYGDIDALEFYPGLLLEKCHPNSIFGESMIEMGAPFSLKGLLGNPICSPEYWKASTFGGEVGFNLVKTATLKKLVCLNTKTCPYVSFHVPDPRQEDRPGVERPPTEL
How it was run: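 Purified ovine COX-1 (50 units) in 100 mM Tris pH 8 with 5 mM glutathione, 5 μM hemoglobin and 100 μM EDTA. Preincubated 5 min at 4 °C then 1 min at 37 °C. 5 μM arachidonic acid added; 12-HHT extracted after 5 min and measured by HPLC. Residual activity at 10 μM, three independent experiments.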

[6] = test system: Radical scavenging activity; test: Antioxidant activity assessed as DPPH free radical scavenging activity at 10 uM after 30 mins […] by spectrophotometric analysis; assay type: functional
[7] = molecular target: T4, Polyunsaturated fatty acid lipoxygenase ALOX12 (Homo sapiens) (UniProt P18054); test: Inhibition of 12-LO in human neutrophils assessed as residual activity relative to control; conditions: values are per cent of control
T4 sequence (whole entry): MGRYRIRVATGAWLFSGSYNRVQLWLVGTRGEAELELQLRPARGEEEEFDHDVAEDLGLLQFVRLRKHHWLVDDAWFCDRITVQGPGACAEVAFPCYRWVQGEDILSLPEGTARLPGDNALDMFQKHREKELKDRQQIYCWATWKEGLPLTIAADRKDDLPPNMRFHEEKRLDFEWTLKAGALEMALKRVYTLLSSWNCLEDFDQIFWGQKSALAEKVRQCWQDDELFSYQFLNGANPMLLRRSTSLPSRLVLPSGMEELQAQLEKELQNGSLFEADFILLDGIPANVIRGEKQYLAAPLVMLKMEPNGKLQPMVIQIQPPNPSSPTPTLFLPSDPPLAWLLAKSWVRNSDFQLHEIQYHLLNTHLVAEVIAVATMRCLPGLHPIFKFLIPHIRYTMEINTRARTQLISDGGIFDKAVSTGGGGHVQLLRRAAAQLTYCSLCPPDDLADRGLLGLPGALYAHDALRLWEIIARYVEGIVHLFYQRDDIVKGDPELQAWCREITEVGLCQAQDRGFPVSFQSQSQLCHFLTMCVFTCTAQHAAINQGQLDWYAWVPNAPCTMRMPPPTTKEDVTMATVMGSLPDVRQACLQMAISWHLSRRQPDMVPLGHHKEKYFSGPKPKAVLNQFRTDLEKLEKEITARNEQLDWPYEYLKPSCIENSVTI

[8] = molecular target: T5, Prostaglandin G/H synthase 1 (Homo sapiens, UniProt P23219); test: Inhibition of COX1-mediated PGE2 production in human platelets assessed as residual activity by measuring formation of 12-HHT from arachidonic acid preincubated at 10 uM for 5 mins measured after 5 mins by RP-HPLC analysis relative to control
How it was run: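 Washed human platelets, 10⁸/mL in PBS pH 7.4 with 1 mM CaCl2: 5 min compound preincubation at room temperature, then 1 min at 37 °C. Arachidonic acid 5 μM added; 5 min at 37 °C. 12-HHT extracted and measured by RP-HPLC.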

[9] = molecular target: T5, Prostaglandin G/H synthase 1; test: Inhibition of COX1-mediated […] in human platelets assessed as residual activity by measuring formation of 12-HHT from arachidonic acid preincubated at 10 uM for 5 mins measured after 5 mins by RP-HPLC analysis relative to control; values are per cent of control
PBMC = test: Cytotoxicity against human PBMCs assessed as cell viability after 24 hrs by MTT assay; assay type: cell-based
How it was run: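 Human PBMC (2 × 10⁵/well), 24 h exposure. MTT then 4 h at 37 °C in darkness. Formazan solubilized with 10% SDS in 20 mM HCl; absorbance 550 nm. Viability relative to untreated cells; IC50 derived.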

LNCaP = test: Cytotoxicity against human LNCAP cells assessed as cell viability after 24 hrs by MTT assay; assay type: cell-based
How it was run: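 LNCaP seeded at 10⁴ cells/well and exposed 24 h. MTT added, then 4 h at 37 °C, 5% CO2, dark. Medium removed and formazan dissolved in DMSO; absorbance at 570 nm.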

[10] = molecular target: T3, Prostaglandin G/H synthase 1 (Ovis aries); test: Inhibition of purified ovine COX-1 assessed as residual activity by measuring formation of 12-HHT from arachidonic acid preincubated at 10 uM for 5 mins before substrate addition measured after 5 mins by HPLC analysis relative to control; values are per cent of control
Prostaglandin E synthase = molecular target: T6, Prostaglandin E synthase (Homo sapiens, UniProt O14684); test: Inhibition of mPGES1-mediated PGE2 production in microsomes of IL-1beta stimulated human A549 cells preincubated for 15 mins by RP-HPLC analysis; assay type: cell-based; how it was run: as §1
T6 sequence (O14684 whole entry): T2 sequence (whole entry)

[11] = molecular target: T2, Prostaglandin E synthase (Homo sapiens); test: Inhibition of mPGES1-mediated PGE2 formation in LPS-stimulated human monocytes preincubated for 15 mins before arachidonic acid substrate addition measured after 30 mins by UPLC-MS/MS analysis; assay type: cell-based
How it was run: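 Fresh human monocytes (adherence-isolated, >85% CD14+; 5 × 10⁶/well) primed with LPS 1 μg/mL for 24 h. Washed, 15 min preincubation, then 2.5 μM A23187 plus 20 μM arachidonic acid for 30 min. Eicosanoids extracted and measured by UPLC-MS/MS, normalized to PGB1 as relative intensities. Two to three independent experiments.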

Mus musculus [12] = test: Antiinflammatory activity in zymosan-induced peritonitis CD1 mouse model assessed as suppression of MPO activity at 1 mg/kg, ip administered 30 mins before challenge measured 4 hrs post zymosan challenge relative to control; assay type: functional; conditions: route intraperitoneal
How it was run: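 In male CD-1 mice (n = 5−11 per group), dose was given ip in 2% DMSO/saline 30 min before ip zymosan (2 mg/mL, 0.5 mL). Lavage 4 h later. Pelleted exudate cells disrupted; supernatant mixed with 0.167 mg/mL o-dianisidine and 0.0005% H2O2 in PBS, read kinetically by absorbance. U/mL from human neutrophil MPO calibration; % inhibition vs vehicle.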

Mus musculus [13] = test: Antiinflammatory activity in zymosan-induced peritonitis CD1 mouse model assessed as suppression of LTB4 level at 1 mg/kg, ip administered 30 mins before challenge measured 4 hrs post zymosan challenge relative to control v
Mus musculus [14] = test: Antiinflammatory activity in zymosan-induced peritonitis CD1 mouse model assessed as suppression of neutrophil infiltration at 1 mg/kg, ip administered 30 mins before challenge measured 4 hrs post zymosan challenge relative to control; assay type: functional; conditions: route intraperitoneal
How it was run: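 Zymosan peritonitis in male CD-1 mice (n = 5−11): ip dose in 2% DMSO/saline 30 min before ip zymosan. Peritoneal lavage with 3 mL cold PBS at 4 h. Exudate cells counted by light microscopy in a Burker chamber after trypan blue staining; % inhibition vs vehicle.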

T5 sequence (P23219 whole entry): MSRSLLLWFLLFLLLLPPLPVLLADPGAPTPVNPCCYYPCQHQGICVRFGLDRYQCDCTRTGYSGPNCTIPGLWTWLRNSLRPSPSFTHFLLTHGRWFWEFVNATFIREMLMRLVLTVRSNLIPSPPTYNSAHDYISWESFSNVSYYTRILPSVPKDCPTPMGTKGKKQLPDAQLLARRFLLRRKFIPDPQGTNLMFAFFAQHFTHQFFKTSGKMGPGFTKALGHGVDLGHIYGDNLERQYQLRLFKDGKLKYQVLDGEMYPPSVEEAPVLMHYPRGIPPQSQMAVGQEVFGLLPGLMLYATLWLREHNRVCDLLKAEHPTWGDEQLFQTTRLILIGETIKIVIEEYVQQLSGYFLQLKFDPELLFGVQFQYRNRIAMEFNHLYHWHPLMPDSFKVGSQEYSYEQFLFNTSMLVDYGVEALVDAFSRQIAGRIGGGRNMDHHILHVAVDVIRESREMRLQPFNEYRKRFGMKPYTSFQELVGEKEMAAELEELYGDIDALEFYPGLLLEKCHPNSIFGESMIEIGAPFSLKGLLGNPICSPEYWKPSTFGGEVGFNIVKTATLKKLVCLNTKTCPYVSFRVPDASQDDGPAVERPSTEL

SMILES: O=C1O[C@H]([C@@H](O)CO)C(O)=C1O
- Activity [6]: 20.4%

SMILES: Clc1ccccc1-c1nc2c3ccccc3c3ccccc3c2[nH]1
- inhibition [11]: Active
- IC50 (Prostaglandin E synthase; read-out: IC50): 20 nM

SMILES: CC(C)c1ccc2c(c1)c(SC(C)(C)C)c(CC(C)(C)C(=O)O)n2Cc1ccc(Cl)cc1
- inhibition in vivo at 1 mg/kg (Mus musculus [12]): 41%
- inhibition in vivo at 1 mg/kg (Mus musculus [13]): 63%
- inhibition in vivo at 1 mg/kg (Mus musculus [14]): 41%

Further lines, with some results ahead:

- IC50 [1]: 80200 nM
- IC50 [2]: 2800 nM
- Stability [3]: Unstable
- Activity [4]: 71.7%
- inhibition [5]: inactive
- residual activity [7]: 75.7%
- inhibition [8]: inactive
SMILES: COc1cc(/C=C/C(=O)CC(=O)/C=C/c2cc(CCC(C)C)c(O)c(OC)c2)cc(CCC(C)C)c1O
- Activity [6]: 64.3%

- residual activity [9]: 65.2%
- IC50 [1]: 8100 nM
- IC50 [2]: 600 nM
- Stability [3]: Unstable
- Activity [4]: 58.8%
- inhibition [5]: inactive
- residual activity [7]: 67.7%
SMILES: COc1cc(/C=C/C(=O)/C=C/c2cc(F)c(O)c(OC)c2)cc(F)c1O
- IC50 (PBMC): > 50000 nM
- IC50 (LNCaP): 25100 nM
- Activity [6]: 80.5%

- residual activity [10]: 25%
SMILES: COc1ccc2c(c1)c(CC(=O)O)c(C)n2C(=O)c1ccc(Cl)cc1

- IC50 [1]: 2900 nM
- IC50 [2]: 400 nM
- Stability [3]: 87.4%
- residual activity [10]: 82.7%
- IC50 (Prostaglandin E synthase; a549): Not Active
- residual activity [7]: 76.4%
- inhibition [8]: inactive
SMILES: COc1cc(CCC(=O)CC(=O)CCc2cc(CCC(C)C)c(O)c(OC)c2)cc(CCC(C)C)c1O
- IC50 (PBMC): > 50000 nM
- IC50 (LNCaP): > 50000 nM
- Activity [6]: 71.9%
